Data: article PMC7433031 (European journal of medicinal chemistry, 2020)
Like-named read-outs stand apart in the source and are kept apart here.

Legend:
MOLT-4 T-ALL cells = experiment: MOLT-4 cell viability assay; assay type: cell-based, human
[1] = system: BCL-XL / BCL-2 ternary complexes with DT2216 and VHL; settings: live cells, nanoBRET assay; cited from earlier work
BCL-XL = BCL-XL (Homo sapiens, UniProt Q07817); experiment: Western blot of BCL-XL protein levels in MOLT-4 cells; assay type: cell-based; settings: for BCL-XL degradation in MOLT-4 cells at 100 nM: Western blot (Figure 3)
In short: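 MOLT-4 cells were treated for 16 h with test compound (100 nM for VHL-based, 50 nM for CRBN-based, or a concentration series for DC50). Other runs used 100 nM over a time course, or 16 h exposure followed by washout into drug-free medium. Some cells were pretreated 2 h with 10 μM pomalidomide or 1 μM MG-132. Immunoblot bands were normalized to β-actin and expressed as % remaining versus vehicle.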

[2] = system: H146 small cell lung cancer cell line; experiment: H146 cell viability assay; assay type: cell-based; settings: Homo sapiens, NCI-H146, 48 h, read-out: IC50 48 h treatment H146
In short: (§1)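 NCI-H146 small-cell lung cancer and RS4;11 B-ALL cells maintained in RPMI 1640 plus 10% FBS and 1% penicillin-streptomycin. Cells seeded at 5×10⁴ to 1×10⁵ per well and treated with test compound for 48 h. Viability measured by tetrazolium-based MTS assay, with IC50 calculated from the viability data.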

[3] = system: RS4;11 B-cell ALL cell line; experiment: RS4; assay type: cell-based; settings: Homo sapiens, RS4-11, 48 h, read-out: IC50 48 h treatment RS4;11
In short: as §1

human platelets = experiment: Human platelet viability assay; assay type: cell-based; settings: for IC50: Homo sapiens, Platelet, 48 h, read-out: IC50 48 h treatment Platelets
In short: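 Platelets were separated from purchased platelet-rich plasma in acid citrate buffer with 1 μM PGE1 and 0.2 units/mL apyrase (final). Cells were centrifuged and adjusted to 2 × 10⁸/mL in HEPES Tyrode's buffer with 10% FBS, 1 μM PGE1 and 0.2 units/mL apyrase. They were treated for 48 h, with or without a 10 μM pomalidomide block, and read by MTS. IC50 values were curve-fitted. The ratio divides platelet IC50 by 48 h MOLT-4 MTS IC50.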

[4] = system: PARP and caspase-3 cleavage; experiment: Western blot of cleaved-PARP and cleaved-caspase-3 in MOLT-4 cells; assay type: cell-based, human; settings: MOLT-4, 16 h, indicated concentrations
In short: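 MOLT-4 cells were exposed to a range of test compound concentrations for 16 h. Cleaved PARP and cleaved caspase-3 were detected by immunoblot. Equal protein was run on 4–20% Tris-glycine gels and transferred to PVDF. Membranes were blocked in 5% milk/TBS-Tween, given primary antibody overnight at 4 °C, then HRP secondary and ECL. β-actin served as loading control.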

CLL patients = settings: cited from earlier work
[5] = Homo sapiens, MOLT-4, 48 h, read-out: IC50 48 h treatment MOLT-4
[6] = Homo sapiens, MOLT-4, 48 h, read-out: IC50, reduction of MOLT-4 cell viability

Chain of BCL-XL (Q07817 whole entry): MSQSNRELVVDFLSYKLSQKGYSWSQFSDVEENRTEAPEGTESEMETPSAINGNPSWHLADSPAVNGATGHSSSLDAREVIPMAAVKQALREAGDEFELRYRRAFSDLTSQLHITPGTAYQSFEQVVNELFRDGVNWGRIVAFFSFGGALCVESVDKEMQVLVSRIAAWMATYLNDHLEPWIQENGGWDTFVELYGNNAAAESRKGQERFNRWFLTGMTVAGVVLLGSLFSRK

Row | IC50 [2] [µM] | IC50 (MOLT-4 T-ALL cells; [5]) [µM] | IC50 (MOLT-4 T-ALL cells; [6]) [µM] | IC50 [3] [µM] | Compound | IC50 (human platelets) [µM] | further results
1 |  |  |  |  | Cc1ncsc1-c1ccc([C@H](C)NC(=O)[C@@H]2C[C@@H](O)CN2C(=O)[C@@H](NC(=O)CCCCCC(=O)N2CCN(CC[C@H](CSc3ccccc3)Nc3ccc(S(=O)(=O)NC(=O)c4ccc(N5CCN(CC6=C(c7ccc(Cl)cc7)CCC(C)(C)C6)CC5)cc4)cc3S(=O)(=O)C(F)(F)F)CC2)C(C)(C)C)cc1 [Compound 1e, (2S,4R)-1-((S)-2-(7-(4-((R)-3-((4-(N-(4-(4-((4’-Chloro-4,4-dimethyl-3,4,5,6-tetrahydro-[1,1’-biphenyl]-2-yl)methyl)piperazin-1-yl)benzoyl)sulfamoyl)-2-((trifluoromethyl)sulfonyl)phenyl)amino)-4-(phenylthio)butyl)piperazin-1-yl)-7-oxoheptanamido)-3,3-dimethylbutanoyl)-4-hydroxy-N-((S)-1-(4-(4-methylthiazol-5-yl)phenyl)ethyl)pyrrolidine-2-carboxamide] |  | times more potent than ABT-263 in reducing MOLT-4 cell viability (MOLT-4 T-ALL cells; MOLT-4, versus ABT-263): 3 times; formation of stable ternary complexes with VHL [1]: BCL-XL, but not BCL-2, can form stable ternary complexes
2 |  |  |  |  | Cc1ncsc1-c1ccc([C@H](C)NC(=O)[C@@H]2C[C@@H](O)CN2C(=O)[C@@H](NC(=O)CCCCCCN(C)CC[C@H](CSc2ccccc2)Nc2ccc(S(=O)(=O)NC(=O)c3ccc(N4CCN(CC5=C(c6ccc(Cl)cc6)CCC(C)(C)C5)CC4)cc3)cc2S(=O)(=O)C(F)(F)F)C(C)(C)C)cc1 [Compound 6c, (2S,4R)-1-((S)-2-(7-(((R)-3-((4-(N-(4-(4-((4’-Chloro-4,4-dimethyl-3,4,5,6-tetrahydro-[1,1’-biphenyl]-2-yl)methyl)piperazin-1-yl)benzoyl)sulfamoyl)-2-((trifluoromethyl)sulfonyl)phenyl)amino)-4-(phenylthio)butyl)(methyl)amino)heptanamido)-3,3-dimethylbutanoyl)-4-hydroxy-N-((S)-1-(4-(4-methylthiazol-5-yl)phenyl)ethyl)pyrrolidine-2-carboxamide] |  | BCL-XL degradation in MOLT-4 cells at 100 nM (BCL-XL; 16 h): the most potent degrader among its analogs
3 | 0.0246 | 0.0173 | 0.0173 | 0.0385 | CC1(C)CCC(c2ccc(Cl)cc2)=C(CN2CCN(c3ccc(C(=O)NS(=O)(=O)c4ccc(N[C@H](CCN5CCN(CCOCCOCCOCCNc6cccc7c6C(=O)N(C6CCC(=O)NC6=O)C7=O)CC5)CSc5ccccc5)c(S(=O)(=O)C(F)(F)F)c4)cc3)CC2)C1 (stereo partly drawn) [Compound 12c, 4-(4-((4’-Chloro-4,4-dimethyl-3,4,5,6-tetrahydro-[1,1’-biphenyl]-2-yl)methyl)piperazin-1-yl)-N-((4-(((2R)-4-(4-(2-(2-(2-(2-((2-(2,6-dioxopiperidin-3-yl)-1,3-dioxoisoindolin-4-yl)amino)ethoxy)ethoxy)ethoxy)ethyl)piperazin-1-yl)-1-(phenylthio)butan-2-yl)amino)-3-((trifluoromethyl)sulfonyl)phenyl)sulfonyl)benzamide] | 1.56 | 
4 | 0.0617 | 0.0292 | 0.0292 | 0.0622 | CN(CCCCCCCn1cc(COCCOCCNc2cccc3c2C(=O)N(C2CCC(=O)NC2=O)C3=O)nn1)CC[C@H](CSc1ccccc1)Nc1ccc(S(=O)(=O)NC(=O)c2ccc(N3CCN(CC4=C(c5ccc(Cl)cc5)CCC(C)(C)C4)CC3)cc2)cc1S(=O)(=O)C(F)(F)F (stereo partly drawn) [Compound 15a, 4-(4-((4’-Chloro-4,4-dimethyl-3,4,5,6-tetrahydro-[1,1’-biphenyl]-2-yl)methyl)piperazin-1-yl)-N-((4-(((2R)-4-((7-(4-((2-(2-((2-(2,6-dioxopiperidin-3-yl)-1,3-dioxoisoindolin-4-yl)amino)ethoxy)ethoxy)methyl)-1H-1,2,3-triazol-1-yl)heptyl)(methyl)amino)-1-(phenylthio)butan-2-yl)amino)-3-((trifluoromethyl)sulfonyl)phenyl)sulfonyl)benzamide] | 6.25 | BCL-XL degradation in MOLT-4 cells at 50 nM (BCL-XL; 50 nM, 16 h, Western blot (Figure 4)): better BCL-XL degraders than their amide analogs
5 | 0.0702 | 0.0325 | 0.0325 | 0.129 | CN(CCCNc1cccc2c1C(=O)N(C1CCC(=O)NC1=O)C2=O)CC[C@H](CSc1ccccc1)Nc1ccc(S(=O)(=O)NC(=O)c2ccc(N3CCN(CC4=C(c5ccc(Cl)cc5)CCC(C)(C)C4)CC3)cc2)cc1S(=O)(=O)C(F)(F)F (stereo partly drawn) [Compound 16a, 4-(4-((4’-Chloro-4,4-dimethyl-3,4,5,6-tetrahydro-[1,1’-biphenyl]-2-yl)methyl)piperazin-1-yl)-N-((4-(((2R)-4-((3-((2-(2,6-dioxopiperidin-3-yl)-1,3-dioxoisoindolin-4-yl)amino)propyl)(methyl)amino)-1-(phenylthio)butan-2-yl)amino)-3-((trifluoromethyl)sulfonyl)phenyl)sulfonyl)benzamide] | 3.3 | 
6 | 0.0253 |  | 0.0101 | 0.0418 | CN(CCOCCOCCOCCNc1cccc2c1C(=O)N(C1CCC(=O)NC1=O)C2=O)CC[C@H](CSc1ccccc1)Nc1ccc(S(=O)(=O)NC(=O)c2ccc(N3CCN(CC4=C(c5ccc(Cl)cc5)CCC(C)(C)C4)CC3)cc2)cc1S(=O)(=O)C(F)(F)F (stereo partly drawn) [Compound 17b, 4-(4-((4’-Chloro-4,4-dimethyl-3,4,5,6-tetrahydro-[1,1’-biphenyl]-2-yl)methyl)piperazin-1-yl)-N-((4-(((15R)-1-((2-(2,6-dioxopiperidin-3-yl)-1,3-dioxoisoindolin-4-yl)amino)-12-methyl-16-(phenylthio)-3,6,9-trioxa-12-azahexadecan-15-yl)amino)-3-((trifluoromethyl)sulfonyl)phenyl)sulfonyl)benzamide] | 1.22 | effects on BCL-XL protein levels after drug washout (BCL-XL; MOLT-4, 100 nM for 16 h then washout): long-lasting and also reversible; BCL-XL degradation after pretreatment with MG-132 or pomalidomide (BCL-XL; MOLT-4, 1 μM MG-132 or 10 μM pomalidomide pretreatment for 2 h): can be abrogated; BCL-XL degradation at indicated concentrations (BCL-XL; MOLT-4, 16 h, Western blot (Figure 5A, 5F)): dose-dependently induced BCL-XL degradation; PARP and caspase-3 cleavage [4]: dose-dependently increased
7 |  |  |  |  | CC1(C)CCC(CN2CCN(c3ccc(C(=O)NS(=O)(=O)c4ccc(NCC5CCOCC5)c([N+](=O)[O-])c4)c(Oc4cnc5[nH]ccc5c4)c3)CC2)=C(c2ccc(Cl)cc2)C1 [venetoclax] |  | complete remission rate (CLL patients): 20%; overall response rate (CLL patients): 71–79%
8 |  |  |  |  | (2S,4R)-1-((S)-2-(2-(2-(2-(4-((R)-3-((4-(N-(4-(4-((4’-Chloro-4,4-dimethyl-3,4,5,6-tetrahydro-[1,1’-biphenyl]-2-yl)methyl)piperazin-1-yl)benzoyl)sulfamoyl)-2-((trifluoromethyl)sulfonyl)phenyl)amino)-4-(phenylthio)butyl)piperazin-1-yl)ethoxy)ethoxy)acetamido)-3,3-dimethylbutanoyl)-4-hydroxy-N-((S)-1-(4-(4-methylthiazol-5-yl)phenyl)ethyl)pyrrolidine-2-carboxamide [Compound 4b] |  | times less potent than 4a in reducing MOLT-4 cell viability (MOLT-4 T-ALL cells; MOLT-4, versus 4a): ~ 6 times; IC50 (MOLT-4 T-ALL cells; read-out: IC50, reduction of MOLT-4 cell viability, MOLT-4 cells, 48 h treatment, means of at least three independent experiments (Tables 1-4)): 0.914 µM; BCL-XL degradation in MOLT-4 cells at 100 nM (BCL-XL; 16 h): slightly more potent in inducing BCL-XL degradation than 4a
9 |  |  |  |  | navitoclax [ABT-263, reference compound] |  | selectivity for MOLT-4 cells over human platelets (human platelets; MOLT-4 versus human platelets): no selectivity; IC50 ratio between human platelets and MOLT-4 cells (human platelets; platelets IC50 / MOLT-4 IC50, 48 h): 1.1
